ChEMBL document CHEMBL3085653, “Synthesis and evaluation of hexahydropyrimidines and diamines as novel hepatitis C virus inhibitors” (Eur J Med Chem, 2013)
Structures can show the parent of a compound that is named as a salt. Activity calls are given as the source filed them. No cut-off for these calls is given here.

How the values were obtained:
[1] = Selectivity index, ratio of CC50 for human HuH7 cells to EC50 for cell culture derived HCV expressing NS5A-GFP fusion protein; design: species or system Huh-7
How it was run: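 Index is CC50 divided by EC50. Both values come from the same 10-point dose response in naïve Huh-7 cells infected with NS5A-GFP HCVcc (MOI 1), read at 72 h post-infection. EC50 taken from GFP-positive infection and CC50 from Hoechst nuclei counts, by confocal imaging. Duplicates with quadruplicate measurements.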

Hepatitis C virus [2] = experiment: Antiviral activity against HCV assessed as prevention of infectious virions release into cell culture supernatant by viral supernatant transfer assay; assay type: functional, organism-based; conditions: Hepacivirus hominis
Hepatitis C virus [3] = experiment: Antiviral activity against cell culture derived HCV expressing NS5A-GFP fusion protein infected in human HuH7 cells assessed as inhibition of viral life cycle after 72 hrs by Hoechst-33342 staining-based confocal microscopy; assay type: functional, organism-based, Hepacivirus hominis; conditions: Huh-7, 72 h
[4] = Cytotoxicity against human HuH7 cells; assay type: cell-based, Huh-7
[5] = Chemical stability in cell culture medium assessed as formation of N1,N3-dibenzylpropane-1,3-diamine at 37 degC after 2 days by LC/MS analysis; assay type: physicochemical; conditions: 48 h
How it was run: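 Compound incubated with cells in culture medium at 37 °C for two days. Supernatant then analysed by LC/MS for the parent compound and the ring-opened diamine.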

Hepatitis C virus [6] = experiment: Antiviral activity against HCV expressing GFP infected in human HuH7 cells assessed as inhibition of viral RNA replication after 72 hrs by Hoechst-33342 staining-based confocal microscopy; assay type: functional, organism-based, Hepacivirus hominis; conditions: Huh-7, 72 h
How it was run: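 Huh-7 replicon cells expressing GFP seeded at 2000 cells/well and incubated overnight, then given serially diluted compounds for 72 h. Cells fixed in 2% PFA and nuclei stained with Hoechst 33342 (10 μg/mL). Automated confocal imaging used: RNA replication read as GFP expression, cytotoxicity as nucleus counts. EC50 calculated by non-linear regression.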

[7] = Metabolic stability in liver microsomes (unknown origin) assessed as formation of N1,N3-dibenzylpropane-1,3-diamine by mass spectrum analysis; assay type: ADME, Microsome
Hepatitis C virus [8] = experiment: Antiviral activity against HCV pseudoparticle expressing envelope protein E1 and E2 assessed as inhibition of E1/E2-mediated viral entry into human Huh7 cells treated for 1 hr prior to viral inoculation followed by compound washout 12 hrs post viral inoculation measured after 72 hrs by GFP reporter gene-based confocal microscopic analysis; assay type: functional, organism-based, Hepacivirus hominis; conditions: Huh-7

Row | SMILES | EC50 (Hepatitis C virus [3]) [µM] | Stability [5] | EC50 (Hepatitis C virus [6]) [µM] | Stability [7] | EC50 (Hepatitis C virus [8]) [µM] | Ratio CC50/EC50 [1] | Activity (Hepatitis C virus [2]) | CC50 [4] [µM]
1 | COc1ccc(CN2CCCN(Cc3ccc(OC)cc3)C2c2ccc(C#N)cc2)cc1 | 1.5 |  |  |  |  | 13 | Active | 20
2 | CN(C)c1ccc(CNCCCNCc2ccc(N(C)C)cc2)cc1 | 0.88 |  |  |  |  | 19 |  | 17
3 | c1ccc(CNCCCNCc2ccccc2)cc1 | 4.6 |  |  |  |  | 5.9 |  | 27
4 | c1ccc(CNCCCCCNCc2ccccc2)cc1 | 0.61 |  |  |  |  | 48 |  | 29
5 | COc1ccc(CNCCCCNCc2ccc(OC)cc2)cc1 | 0.38 |  |  |  |  | 84 |  | 32
6 | O=C(NCCCNC(=O)c1ccccc1)c1ccccc1 | > 50 |  |  |  |  |  |  | > 50
7 | COc1ccc(CN2CCCN(Cc3ccc(OC)cc3)C2c2ccc(N(C)C)cc2)cc1 | 1.3 |  |  |  |  | 22 | Active | 28
8 | c1ccc(CN2CCCN(Cc3ccccc3)C2c2ccncc2)cc1 | 4.3 | Unstable | > 50 | Unstable | 4 | >12 | Active | > 50
9 | Cc1ccc(C2N(Cc3ccccc3)CCCN2Cc2ccccc2)o1 | > 50 |  |  |  |  |  | Active | > 50
10 | CC1N(Cc2ccccc2)CCCN1Cc1ccccc1 | 3.7 |  |  |  |  | >14 | Active | > 50
11 | CN(C)c1ccc(CN2CCCN(Cc3ccc(N(C)C)cc3)C2c2ccc(F)cc2)cc1 | 1.3 |  |  |  |  | 12 | Active | 15
12 | CC(CNCCCNCC(C)c1ccccc1)c1ccccc1 (stereo unspecified) | 1.2 |  |  |  |  | 15 |  | 18
13 | CN(C)c1ccc(CNCCCCNCc2ccc(N(C)C)cc2)cc1 | 0.32 |  |  |  |  | 34 |  | 11
14 | NCCCCN [PUTRESCINE DIHYDROCHLORIDE] | > 50 |  |  |  |  |  |  | > 50
15 | CN(C)c1ccc(CN2CCCN(Cc3ccc(N(C)C)cc3)C2c2ccncc2)cc1 | 0.83 |  |  |  |  | 17 | Active | 14
16 | c1ccc(CCNCCCNCCc2ccccc2)cc1 | 1.1 |  |  |  |  | 11 |  | 12
17 | CN(C)c1ccc(C2N(Cc3ccccc3)CCN2Cc2ccccc2)cc1 | > 50 |  |  |  |  |  |  | > 50
18 | c1ccc(CN2CCN(Cc3ccccc3)C2c2ccncc2)cc1 | > 50 |  |  |  |  |  |  | > 50
19 | COc1ccc(CN2CCCN(Cc3ccc(OC)cc3)C2c2ccc(C(F)(F)F)cc2)cc1 | 1.6 |  |  |  |  | 21 | Active | 34
20 | Fc1ccccc1CN1CCCN(Cc2ccccc2Cl)C1c1cccc(C(F)(F)F)c1 (stereo unspecified) | 11 |  |  |  |  | >4.5 | Active | > 50
21 | COc1cccc(CN2CCCN(Cc3ccccc3F)C2c2ccncc2)c1 (stereo unspecified) | 4.7 |  |  |  |  | >11 | Active | > 50
22 | FC(F)(F)c1cccc(C2N(Cc3ccccc3)CCCN2Cc2ccccc2)c1 | 6.5 |  |  |  |  | >7.7 | Active | > 50
23 | COc1ccc(CN2CCCN(Cc3ccc(OC)cc3)C2c2ccncc2)cc1 | 1.5 |  |  |  |  | 15 | Active | 23
24 | COc1ccc(CNCCCNCc2ccc(OC)cc2)cc1 | 1.5 |  |  |  |  | 22 |  | 33
25 | c1ccc(CN2CCCN(Cc3ccccc3)C2)cc1 | > 50 |  |  |  |  |  | Active | > 50

Further lines, with some results ahead:

Row | EC50 (Hepatitis C virus [3]) [µM] | Stability [5] | EC50 (Hepatitis C virus [6]) [µM] | Stability [7] | EC50 (Hepatitis C virus [8]) [µM] | SMILES | Ratio CC50/EC50 [1] | Activity (Hepatitis C virus [2]) | CC50 [4] [µM]
26 | 25 |  |  |  |  | CN(C)c1ccc(C2N(Cc3ccccc3)CCCN2Cc2ccccc2)cc1 | >2 | Active | > 50
27 | > 50 |  |  |  |  | c1ccc(NCCCCNc2ccccc2)cc1 |  |  | > 50
28 | 1.1 |  |  |  |  | COc1ccc(CNCC2CCCN(Cc3ccc(OC)cc3)C2)cc1 (stereo unspecified) | 31 |  | 34.5
29 | 3.2 |  |  |  |  | COc1ccc(CN2CCCN(Cc3ccc(OC)cc3)C2c2cccc(C(F)(F)F)c2)cc1 | 13 | Active | 43
30 | > 50 |  |  |  |  | c1ccc(CNCCNCc2ccccc2)cc1 |  |  | > 50
31 | > 50 |  |  |  |  | NCCCCNCCCN [SPERMIDINE TRIHYDROCHLORIDE] |  |  | > 50
32 | > 50 |  |  |  |  | NCCCNCCCCNCCCN [SPERMINE] |  |  | > 50
33 | 11 |  |  |  |  | COc1ccc(CN2CCCC(CNc3ccc(OC)cc3)C2)cc1 (stereo unspecified) | >4.7 |  | > 50
34 | > 50 |  |  |  |  | CC(C(=O)NCCCNC(=O)C(C)c1ccccc1)c1ccccc1 (stereo unspecified) |  |  | > 50
35 | > 50 |  |  |  |  | CC1N(Cc2ccccc2)CCN1Cc1ccccc1 |  |  | > 50
36 | 1.9 |  |  |  |  | COc1ccc(CN2CCCN(Cc3ccc(OC)cc3)C2c2ccc(F)cc2)cc1 | 20 | Active | 38
37 | 1.9 |  |  |  |  | COc1ccc(CN2CCCN(Cc3ccc(OC)cc3)C2c2ccc(C#N)c(F)c2)cc1 | 15 | Active | 29
38 | > 50 |  |  |  |  | CC(=O)N(CCCCN(Cc1ccccc1)C(C)=O)Cc1ccccc1 |  |  | > 50
39 | 1.7 |  |  |  |  | c1ccc(CNCCOCCNCc2ccccc2)cc1 | 16 |  | 28
40 | 2.7 |  |  |  |  | COc1cccc(CN2CCCN(Cc3ccccc3F)C2c2ccc(C(F)(F)F)cc2)c1 (stereo unspecified) | 8.5 | Active | 23
41 | 1.5 |  |  |  |  | CN(C)c1ccc(CN2CCCN(Cc3ccc(N(C)C)cc3)C2c2ccc(C(F)(F)F)cc2)cc1 | 15 | Active | 23
42 | > 50 |  |  |  |  | O=C1N(Cc2ccccc2)CCCN1Cc1ccccc1 |  | Active | > 50
